According to paper PMC6214403 (Bioorganic & medicinal chemistry, 2018):

Tests used:
[1] = system: CEF transfected with ATG-MYC; experiment: Focus assay: microtumor formation by ATG-MYC expressing vector in CEF; format: cell-based, chicken
[2] = values determined in Sprague Dawley rat; cited from earlier work
[3] = Oxidation susceptibility / stability with rat liver microsomes by mass analysis; format: in vitro ADME; settings: 37 °C
Procedure, shortened: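 Test compound incubated with rat liver microsomes at 37 °C over a time course. Samples analysed by mass spectrometry, with extracted-ion chromatograms monitored for parent and oxidised species. Recovery calculated from the AUC of the extracted ion.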

MYC = MYC (Homo sapiens, UniProt P01106); experiment: Affinity for MYC; format: binding
[4] = Mouse i.v. PK study of 5g; format: in vivo, C57Bl6 mice; settings: 5g versus 5a

Chain of MYC (P01106 whole entry, species assumed): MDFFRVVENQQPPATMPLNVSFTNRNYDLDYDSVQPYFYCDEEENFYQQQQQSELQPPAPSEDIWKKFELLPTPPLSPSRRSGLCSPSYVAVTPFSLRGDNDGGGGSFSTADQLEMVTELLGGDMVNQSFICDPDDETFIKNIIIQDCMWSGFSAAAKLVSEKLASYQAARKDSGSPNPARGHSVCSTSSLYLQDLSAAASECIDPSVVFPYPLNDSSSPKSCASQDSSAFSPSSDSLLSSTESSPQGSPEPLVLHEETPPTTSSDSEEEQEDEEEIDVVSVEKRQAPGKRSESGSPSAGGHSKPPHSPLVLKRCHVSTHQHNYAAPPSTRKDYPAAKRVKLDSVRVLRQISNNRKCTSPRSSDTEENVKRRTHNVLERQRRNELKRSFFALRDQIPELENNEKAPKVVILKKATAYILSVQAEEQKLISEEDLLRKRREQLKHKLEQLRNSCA

Q: For `c1coc(-c2cc(-c3nccs3)cc(-c3ccc(-c4nccs4)cc3)n2)c1` [5j], which “activity in the CEF assay” value [1] is on record?
A: not found to have any activity

Q: Which “loss of potency compared to 5a” value ([1]; CEF assay) does the source give for `CS(=O)(=O)NC(=O)c1ccc(-c2cc(-c3ccc(C#N)cc3)nc(-c3ccco3)c2)cc1` [5m] here?
A: 10 fold

Q: What does the source list for `NC(=O)c1ccc(-c2cc(-c3ccc([N+](=O)[O-])cc3)nc(-c3ccco3)c2)cc1` [5a]?
A: Half-life [2]: 1.6 h; fate of nitro group on incubation with rat liver microsomes [3]: readily eliminated

Q: Which results are given for `NC(=O)c1ccc(-c2cc(-c3ccc(-c4nccs4)cc3)nc(-c3ccco3)c2)cc1` [5g]?
A: ligand efficiency (LE) (MYC): 0.36; improvement in exposure (AUC) compared with 5a [4]: 30 fold
